Source: PubChem BioAssay (Broad Institute)
Hits are enriched below; roughly 2.4% of the tested compounds scored in any of these assays.
Ecoli rRNA inh: inhibits bacterial ribosomal RNA function over humanized ribosomes; E. coli WT GFP vs humanized-ribosome RFP mutants, fluorescence, 24 h; hits give low values; DMSO median 0, no signal -100; GFP signal change (wild-type ribosome), % (no concentration beside the values); 350,000 compounds, 1.6% hits; AID 720706;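 active = significant combined selectivity score with lowered wild-type GFP, culture density cut under 30%, mutant RFP and density less affected; inactive = any of these conditions unmet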
E-selectin induc: induces E-selectin expression in human endothelial cells | P16581 | HUVEC E-selectin immunofluorescence imaging; normalized: neutral wells 0, TNF-alpha wells 100 | activation, % at 7.58 µM | 260,000 compounds, 0.37% hits | AID 686992;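 active = mean E-selectin-positive cell signal at least 10% of the positive control, reached in at least 60% of replicates, without over 20% cell loss; inconclusive = no rule given, readout overlaps actives, possibly toxicity-flagged; inactive = the rest, including those meeting only one limit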
Target sequence (P16581 whole entry, looked up): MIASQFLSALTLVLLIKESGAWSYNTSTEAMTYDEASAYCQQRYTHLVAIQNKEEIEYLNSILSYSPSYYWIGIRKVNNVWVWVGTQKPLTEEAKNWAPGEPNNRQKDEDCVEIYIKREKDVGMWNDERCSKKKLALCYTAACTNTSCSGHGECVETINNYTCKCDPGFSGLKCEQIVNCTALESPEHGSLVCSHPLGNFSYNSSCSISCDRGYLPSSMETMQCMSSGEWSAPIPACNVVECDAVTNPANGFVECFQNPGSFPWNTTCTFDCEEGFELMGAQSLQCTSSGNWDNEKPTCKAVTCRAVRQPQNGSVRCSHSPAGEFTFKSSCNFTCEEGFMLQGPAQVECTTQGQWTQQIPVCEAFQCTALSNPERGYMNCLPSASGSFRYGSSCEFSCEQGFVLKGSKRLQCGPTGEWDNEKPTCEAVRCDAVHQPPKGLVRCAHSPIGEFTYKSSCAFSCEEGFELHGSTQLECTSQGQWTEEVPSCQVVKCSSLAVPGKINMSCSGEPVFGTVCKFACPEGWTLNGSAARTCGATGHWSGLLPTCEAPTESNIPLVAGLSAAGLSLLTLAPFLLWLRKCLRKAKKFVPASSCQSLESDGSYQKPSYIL
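Test system: HUVEC | Signal: Immunofluorescence imaging | Read-out: Percent E-selectin-positive cells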
LGR2 antag: inhibitors of bursicon-induced Drosophila LGR2 receptor cAMP signaling. HEK293 LGR2, CRE-luciferase, bursicon-stimulated, 4 h. inhibition, % at 9.99 µM. 380,000 compounds, 0.35% hits. AID 720647;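 active = drop in luminescence signal, shown as inhibition above about 50% in the replicate tests, limit read from the data, passing the limit was not always enough; inconclusive = probably only some replicates passing the limit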;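 also: agonist challenge used bursicon conditioned medium at about half maximal strength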
EWS-Fli block: EWS/Fli transcriptional activity inhibition; A673 NR0B1-luciferase reporter, viability-normalised; inhibition, % at 12.6 µM; 350,000 compounds, 0.67% hits; AID 651661;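 active = mean inhibition of at least 50% after viability correction, with every replicate also passing that limit; inconclusive = mean reaches 50% but only one of two replicates passes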;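 also: firefly luciferase signal divided by Alamar Blue viability fluorescence both relative to DMSO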
Large screens that a line does not name were inactive; ! = not active in a repeat.

C[C@@H]1CN([C@@H](C)CO)C(=O)c2c(c3ccccc3n2C)-c2ccccc2CO[C@H]1CN(C)Cc1cccc(C(=O)Nc2ccccc2N)c1	none
COCCNC(=O)C[C@@H]1CC[C@H]2[C@H](COc3ccc(NC(=O)Nc4ccccc4)cc3C(=O)N2C)O1	none
COc1cccc(CNC(=O)[C@H]2N[C@H]3c4ccc(/C=C/c5ccccc5)c(=O)n4C[C@H]3[C@@H]2CO)c1	none
CC(C)[C@H]1COCc2cn(nn2)CC[C@@H](C)C(=O)N1	none (no result: E-selectin induc, LGR2 antag, EWS-Fli block)
CC1(C(=O)NS(=O)(=O)c2ccccc2Cl)CCN1C(=O)C1(c2ccc(Cl)cc2)CCC1 (stereo not given)	Ecoli rRNA inh -17
O=C(NCC1CC1)[C@H]1[C@H](CO)[C@H]2Cn3c(ccc(-c4ccncc4)c3=O)[C@@H]1N2CC1CC1	none
O=C(Nc1nc2ccc([N+](=O)[O-])cc2s1)c1c(F)cccc1F	none
COc1ccc(CCN(C)Cc2c(O)ccc3cc(Br)ccc23)cc1OC	Ecoli rRNA inh -26.9
O=C(O)C[C@@H]1C[C@H]2c3cc(NC(=O)NC4CCCC4)ccc3O[C@H]2[C@@H](CO)O1	none
COc1ccc2sc(NC(=O)c3ccco3)nc2c1	LGR2 antag 75 (no result: E-selectin induc)
COCCNC(=O)/C(C#N)=C/C(C)=C/c1ccccc1	Ecoli rRNA inh -22
O=C(N/N=C/c1ccco1)c1cc([N+](=O)[O-])cc([N+](=O)[O-])c1	EWS-Fli block 82.1 (no result: E-selectin induc)
O=C(NCCCN1CCOCC1)c1cc(-c2ccccc2)nc2ccccc12	none (no result: E-selectin induc)
O=C(NC1=NCCS1)c1sc2ccccc2c1Cl	Ecoli rRNA inh -31 (no result: E-selectin induc)
CC(C)C(=O)Nc1ccc2c(c1)C(=O)N(C)[C@H]1CC[C@H](CC(=O)NCC3CC3)O[C@@H]1CO2	none
CCOC(=O)COc1ccc2c(C#N)c3ccccn3c2c1	none
COc1ccc2c3c(n(C)c2c1)[C@@H](CO)N(CC1CCOCC1)CC31CN(Cc2nccs2)C1	none
Cc1ccc(S(=O)(=O)N(C)C[C@H]2OCCCC[C@H](C)Oc3ccc(NS(=O)(=O)c4cccs4)cc3C(=O)N([C@H](C)CO)C[C@H]2C)cc1	none (no result: E-selectin induc)
C[C@H](CO)N1C[C@H](C)[C@@H](CN(C)Cc2ccc(C(=O)Nc3ccccc3N)cc2)Oc2c(NC(=O)c3cnccn3)cccc2C1=O	none
C[C@H]1CN(C)C(=O)c2cccc(N(C)C)c2O[C@H]1CN(C)S(C)(=O)=O	none (no result: E-selectin induc, LGR2 antag, EWS-Fli block)
C[C@@H]1CCCCO[C@@H](CN(C)S(=O)(=O)c2ccc(F)cc2)[C@@H](C)CN([C@H](C)CO)C(=O)c2cc(NC(=O)CCC(F)(F)F)ccc2O1	none (no result: E-selectin induc)
CSc1cccc(NC(=O)CCNC(=O)c2ccco2)c1	none
CCOC(=O)C(C)(C)N(Cc1ccc(C)cc1)S(=O)(=O)c1ccc(Cl)c([N+](=O)[O-])c1	EWS-Fli block 73 (no result: Ecoli rRNA inh, LGR2 antag)
Cn1nc(C(=O)NNc2c(F)c(F)cc(F)c2F)c2ccccc2c1=O	Ecoli rRNA inh -20.8
NCCCn1c(C(=O)c2cc(Cl)c(N)c(Cl)c2)c2ccc([N+](=O)[O-])cc2[n+]1[O-]	EWS-Fli block 55
C=CCN(c1ccccc1)S(=O)(=O)c1cccc(C(=O)NCC(c2ccc(F)cc2)N2CCOCC2)c1 (stereo not given)	none (no result: E-selectin induc)
CC1(C(=O)NCc2ccco2)Cc2c(-c3ccc(C(N)=O)cc3)ccnc2O1 (stereo not given)	none (no result: E-selectin induc)
COC(=O)c1cc(S(=O)(=O)NCC2CCN(CCc3cccs3)CC2)c[nH]1	E-selectin induc 226.3 (no result: EWS-Fli block)
C[C@H]1CN([C@@H](C)CO)C(=O)c2cc(-c3ccccc3F)cnc2O[C@H]1CN(C)Cc1cccc(F)c1	none
CCN(CC)P(=O)(Nc1ccc(Br)cc1)c1c(C)nn(CCC#N)c1NC(=O)c1ccc(Cl)cc1 (stereo not given)	E-selectin induc 50
O=[N+]([O-])c1ccc(-c2csc(NN=C3CCCC3)n2)cc1	Ecoli rRNA inh -22
COc1ccc(-c2ccc3c(c2)[C@H]2[C@H](CCN2C(=O)NC2CCCC2)[C@H](CO)N3C)cc1	none
C[C@H](CO)N1C[C@H](C)[C@H](CN(C)Cc2ccccn2)Oc2ncc(C#CC3CC3)cc2C1=O	none
COc1ccccc1-c1ccc(SCc2ccc(C)cc2)nn1	none
Cc1ccc(S(=O)(=O)N(C)C[C@@H]2Oc3ncc(C#CC4(O)CCCC4)cc3C(=O)N([C@@H](C)CO)C[C@H]2C)cc1	none
CC1(c2ccccc2)O[C@@H]2C[C@H]3[C@@H]4CCC5=CC(=O)C=C[C@]5(C)[C@@]4(F)[C@@H](O)C[C@]3(C)[C@]2(C(=O)CO)O1 (stereo not given in full)	Ecoli rRNA inh -22
CC1=C(C(=O)OCc2ccccc2)C(c2cccnc2)c2c(n(C)c(=O)n(C)c2=O)N1 (stereo not given)	Ecoli rRNA inh -17!
CS(=O)(=O)Nc1ccc2c(c1)[C@H]1C[C@H](CC(=O)NCC(F)(F)F)O[C@H](CO)[C@H]1O2	none
O=C(Cc1ccccn1)N[C@@H]1CC[C@H](CCn2cc(-c3ccccc3)nn2)O[C@H]1CO	none
CC(C)(C)[C@H](N)C(=O)N[C@H]1CCC2C3CC=C4C[C@@H](O)CC[C@]4(C)C3CC[C@@]21C (stereo not given in full)	LGR2 antag 65, EWS-Fli block 56
C[C@H](O)[C@@H]1CN2CCc3c([nH]c4ccc(-c5ccc6c(c5)OCO6)cc34)[C@@H]2C[C@@H]1N(C)C(=O)NC1CCCCC1	Ecoli rRNA inh -52.3 (no result: E-selectin induc)
C[C@@H]1CN([C@@H](C)CO)S(=O)(=O)c2ccc(C#CC3CCCC3)cc2O[C@H]1CN(C)C(=O)c1cccc(F)c1	none
CSc1nc(C)c(CCOCc2ccc(F)cc2)c(=O)[nH]1	Ecoli rRNA inh -22
Cc1ccccc1S(=O)(=O)N1[C@@H]2CNC[C@H]1C2c1ccc(/C=C/c2ccccc2)cc1 (stereo not given in full)	none (no result: EWS-Fli block)
O=C(CCc1ccccc1)NC(=S)Nc1cccc(C(=O)O)c1	none (no result: EWS-Fli block)
CN1C=C/C(=C\c2cc[n+](C)c3ccccc23)c2ccccc21	EWS-Fli block 73.6
O=C(Nc1ccc(Cl)cc1)N1C[C@@H]2[C@H](c3ccccc31)[C@@H](CO)N2C(=O)c1ccccn1	Ecoli rRNA inh -25
COc1ccc(S(=O)(=O)Nc2ccc3c(c2)C(=O)N([C@@H](C)CO)C[C@@H](C)[C@@H](CN(C)C(=O)Nc2ccc4c(c2)OCO4)O3)cc1	none
C[C@H]1CN([C@@H](C)CO)C(=O)c2cc(C#CC3CCCCC3)cnc2O[C@H]1CN(C)C(=O)c1ccncc1	none
O=[N+]([O-])c1ccc(N/N=C/C=C/c2ccco2)cc1	Ecoli rRNA inh -39.9
COc1ccc(C2c3ccc4ccccc4c3Oc3ncn(CCCO)c(=N)c32)cc1OC (stereo not given)	Ecoli rRNA inh -20
COc1cc(C2CC(=O)c3c(O)cc(O)cc3O2)ccc1O (stereo not given)	none (no result: Ecoli rRNA inh, E-selectin induc)
CC(C)c1ccc(NC(=S)Nc2ccc3cn[nH]c3c2)cc1	Ecoli rRNA inh -46
CCCc1ccc(OCc2ccc(C(=O)OC)o2)c(OC)c1	Ecoli rRNA inh -19 (no result: E-selectin induc)
CCOC(=O)C1=C(c2ccccc2)NC(=O)NC1c1ccc(O)c(OCC)c1 (stereo not given)	none
C[C@H](CO)N1C[C@H](C)[C@H](CN(C)C)Oc2cc(C#Cc3cccnc3)ccc2S1(=O)=O	none
N/C(=N\OC(=O)C1CC1)c1ccc([N+](=O)[O-])s1	Ecoli rRNA inh -55
CC(C)(C)C(=O)/C(=C/c1cccc([N+](=O)[O-])c1)n1cncn1	LGR2 antag 58 (no result: Ecoli rRNA inh, E-selectin induc, EWS-Fli block)
Cc1nc2c(C)cccn2c1/C(O)=C1\C(=O)C(=O)N(CCN(C)C)C1c1cccs1 (stereo not given)	Ecoli rRNA inh -26
CC1=Nc2ccccc2N=C(NC(=O)CSC(=S)N2CCN(C)CC2)C1c1ccccc1 (stereo not given)	none
COc1ccc(CN(C)C[C@@H]2Oc3c(NS(=O)(=O)c4ccc(Cl)cc4)cccc3C(=O)N([C@H](C)CO)C[C@@H]2C)cc1	none
CO[C@@H]1CN(C)C(=O)c2cc(NC(=O)Nc3cccc(Cl)c3)ccc2OC[C@H](C)N(C)C[C@H]1C	none
COC(=O)c1ccc(COc2ccc3c(c2)CCC3)o1	Ecoli rRNA inh -24
C[C@@H]1CN([C@@H](C)CO)C(=O)c2cccc(NC(=O)c3nc4ccccc4s3)c2O[C@@H]1CN(C)Cc1ccc(C(F)(F)F)cc1	none
